Experimental data from publication PMC3586205 (European journal of pharmacology, 2012).
“Also recorded” adds a separate entry of the source. Like-named read-outs stand apart in the source and are kept apart here.

Key:
[1] = system: cannabinoid agonist-like effects in mice; conditions: cited from earlier work; for % of maximal cannabinoid agonist-like activity in each of the four tests: ref Wiley et al. (2012); for profile in test battery: ref Wiley et al. (2011)
[2] = system: tail flick latency in mice; conditions: cited from earlier work; for %MPE, maximum possible antinociceptive effect in tail flick (maximum effect): 10 mg/kg i.v.; for %MPE tail flick (maximum effect): 30 mg/kg i.v.; for %MPE tail flick ED50 (95% confidence limits): i.v.
food intake in mice [3] = assay: Feeding behavior: 1-h food intake after 24-h food deprivation; type: in vivo; conditions: for decrease in feeding compared to vehicle: 60 min pre-session, significant
[4] = biological target: T1, human cannabinoid CB2 receptor (Homo sapiens, UniProt P34972); conditions: read-out: CB2 Ki (± SEM), displacement of [3H]CP55,940, cited from earlier work
[5] = system: spontaneous activity in mice; conditions: cited from earlier work; for SA ED50 (95% confidence limits): i.v.
ring immobility in mice = conditions: cited from earlier work
[6] = biological target: T2, human cannabinoid CB1 receptor (Homo sapiens, UniProt P21554); conditions: cited from earlier work
[7] = biological target: T2, human cannabinoid CB1 receptor; assay: Cannabinoid CB1 receptor radioligand binding, displacement of [3H]CP55,940
[8] = biological target: T1, human cannabinoid CB2 receptor; assay: Cannabinoid CB2 receptor radioligand binding, displacement of [3H]CP55,940
Summary of the method: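 CHO cells stably expressing human CB2 receptor; membranes made in 50 mM Tris-HCl, 3 mM MgCl2, 1 mM EGTA, pH 7.4. Membrane (10 μg protein) incubated with 1 nM [3H]CP55,940 and varying test compound in 50 mM Tris-HCl pH 7.4, 3 mM MgCl2, 0.2 mM EGTA, 0.5% BSA, 60 min at 30 °C. Non-specific binding was taken with 1 μM unlabeled CP55,940. Bound and free were separated by GF/B filtration with cold Tris-BSA washes, then counted by liquid scintillation.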

[9] = system: spontaneous activity in mice; assay: Spontaneous; type: in vivo; conditions: 30 mg/kg i.v.
Summary of the method: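 Separate groups of mice per dose were injected i.v. with vehicle (ethanol:Emulphor-620:saline 1:1:18) or test compound. Five minutes later each was placed in an activity chamber for 10 min. Total photobeam interruptions were counted and expressed as % inhibition of the vehicle group. ED50s were derived by log-dose linear regression, taking 90% inhibition as maximal.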

[10] = system: tail flick latency in mice; assay: Tail flick antinociception, mouse test battery; type: in vivo; conditions: 30 mg/kg i.v.
Summary of the method: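 Baseline tail-flick latency was taken to radiant heat (bright light) before i.v. injection of vehicle (ethanol:Emulphor-620:saline 1:1:18) or test compound. Latency was re-measured 20 min post-injection with a 10 s cutoff. Result expressed as %MPE = [(test−control latency)/(10−control)] × 100, separate groups per dose.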

[11] = system: rectal temperature in mice; conditions: cited from earlier work; for RT (maximum effect): 30 mg/kg i.v.; for RT ED50 (95% confidence limits): i.v.
food intake in mice [12] = conditions: ref Wiley et al., cited from earlier work; for dose (as low as) that suppressed eating: same food intake protocol, 2005
[13] = 3 mg/kg i.v., ref Wiley et al. (2012)
[14] = read-out: CB1 Ki (± SEM), displacement of [3H]CP55,940, ref Wiley et al. (2012)
[15] = 10 mg/kg i.v., stim=stimulation, ref Wiley et al. (2012)
[16] = 10 mg/kg i.v., ref Wiley et al. (2012)
[17] = 30 mg/kg i.v., ref Wiley et al. (2001)
[18] = read-out: CB1 Ki (± SEM), displacement of [3H]CP55,940, ref Wiley et al. (2011)
[19] = read-out: CB1 receptor binding affinity Ki, ref Wiley et al., 2005
[20] = present study and H.A. Navarro, personal communication

T2 sequence (P21554 whole entry): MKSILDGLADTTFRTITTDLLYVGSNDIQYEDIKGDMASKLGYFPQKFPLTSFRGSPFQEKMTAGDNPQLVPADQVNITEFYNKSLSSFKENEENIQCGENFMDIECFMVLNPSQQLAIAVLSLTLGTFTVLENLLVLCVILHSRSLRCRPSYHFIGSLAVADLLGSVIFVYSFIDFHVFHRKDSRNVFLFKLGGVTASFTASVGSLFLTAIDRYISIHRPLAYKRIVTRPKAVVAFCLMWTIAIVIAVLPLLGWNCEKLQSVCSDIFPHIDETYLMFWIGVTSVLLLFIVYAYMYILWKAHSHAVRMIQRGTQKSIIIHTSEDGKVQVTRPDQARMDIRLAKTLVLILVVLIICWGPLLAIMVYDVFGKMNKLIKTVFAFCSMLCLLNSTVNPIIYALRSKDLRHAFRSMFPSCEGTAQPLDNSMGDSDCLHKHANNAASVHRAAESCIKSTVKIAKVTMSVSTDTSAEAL
T1 sequence (P34972 whole entry): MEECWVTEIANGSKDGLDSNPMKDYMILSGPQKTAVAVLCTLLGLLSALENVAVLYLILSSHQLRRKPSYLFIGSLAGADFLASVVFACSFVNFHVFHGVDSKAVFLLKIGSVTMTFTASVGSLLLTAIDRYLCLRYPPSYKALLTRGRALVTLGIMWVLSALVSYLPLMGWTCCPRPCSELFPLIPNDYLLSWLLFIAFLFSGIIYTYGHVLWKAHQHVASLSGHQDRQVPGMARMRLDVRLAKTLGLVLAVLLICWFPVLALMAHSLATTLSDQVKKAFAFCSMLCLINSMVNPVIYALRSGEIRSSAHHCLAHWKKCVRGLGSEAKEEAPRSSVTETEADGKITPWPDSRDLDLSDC

## 3-bromopropyl carboxamide analog [Compound O-2154]
[1]; 3 mg/kg
  % of maximal cannabinoid agonist-like activity in each of the four tests: at least 50%
[2]; [13]
  %MPE in tail flick (single dose): 50% (3)
Food intake in mice [3]; 56 mg/kg i.p.
  decrease in feeding compared to vehicle: 60%
[4]; ref Wiley et al. (2012)
  Ki: 731 nM
[5]; [13]
  SA, % inhibition of activity of vehicle control group (single dose): 70% (3)
Ring immobility in mice; [13]
  RI, % time immobile (single dose): 35% (3)
[6]; [14]
  Ki: 38 nM

## 3-cyanopropyl carboxamide analog [Compound O-2155]
[1]; 10 mg/kg
  % of maximal cannabinoid agonist-like activity in each of the four tests: at least 50%
[2]; ref Wiley et al. (2012)
  %MPE, maximum possible antinociceptive effect in tail flick (maximum effect): 89% (10)
Food intake in mice [3]; 30 mg/kg i.p.
  decrease in feeding compared to vehicle: 55%
[4]; ref Wiley et al. (2012)
  Ki: 1850 nM
[5]; [15]
  SA, % inhibition of activity of vehicle control group (maximum effect): 86% (10)
Ring immobility in mice; [16]
  RI, % time immobile on elevated ring (maximum effect): 47% (10)
[6]; [14]
  Ki: 222 nM

## Cc1c(C(=O)NCC2CCC(CNS(C)(=O)=O)CC2)nn(-c2ccc(Cl)cc2Cl)c1-c1ccc(Cl)cc1 (centres unmarked) [13226–70, 5-(4-chlorophenyl)-1-(2,4-dichlorophenyl)–N-{[4-(methanesulfonamido-methyl)cyclohexyl]methyl}-4-methyl-1H-pyrazole-3-carboxamide]
Food intake in mice [3]; doses up to 30 mg/kg i.p.
  effect on food intake: failed to alter food intake

## O=C(NN1CCCCC1)c1nn(-c2ccc(Cl)cc2Cl)c2cc(Br)ccc12 [Compound O-1654, 6-bromo-1-(2,4-dichlorophenyl)–N-(piperidin-1-yl)-1H-indazole-3-carboxamide]
[7]
  Ki: 881 nM
Food intake in mice [3]; doses up to 100 mg/kg i.p.
  effect on food intake: did not affect food intake
[8]
  Ki: 1190 nM

## CC1=CC[C@@H]2[C@@H](C1)c1c(O)cc(C(C)(C)CCCCCC(=O)NCCc3ccc(S(N)(=O)=O)cc3)cc1OC2(C)C [Compound O-1689, 7-[(6aR,10aR)-1-hydroxy-6,6,9-trimethyl-6a,7,10,10a-tetrahydro-6H-benzo[c]chromen-3-yl]-7-methyl-N-(4-sulfamoylphenethyl]octanamide]
[7]
  Ki: 38 nM
[9]
  SA, % inhibition of activity of vehicle control group (maximum effect): 46% (30)
Food intake in mice [3]; i.p., doses not stated in text (Fig. 2)
  effect on food intake: failed to affect food intake
[10]
  %MPE tail flick (maximum effect): inactive (30)

## CCCCC(C)c1ccc(-c2c(C)c(C(=O)NN3CCCCC3)nn2-c2ccc(Cl)cc2Cl)cc1 (centres unmarked) [Compound O-1690, 1-(2,4-dichlorophenyl)-5-[4-(hexan-2-yl)phenyl]-4-methyl-N-(piperidin-1-yl)-1H-pyrazole-3-carboxamide]
[1]; ref Wiley et al., 2001
  activity in test battery when tested alone: inactive
[2]; ref Wiley et al. (2001)
  %MPE tail flick (maximum effect): inactive (30)
Food intake in mice [3]; doses up to 30 mg/kg i.p.
  effect on food intake: did not alter food intake
[5]; [17]
  SA (maximum effect): inactive (30)
Ring immobility in mice; [17]
  RI (maximum effect): inactive (30)
[11]; ref Wiley et al. (2001)
  RT (maximum effect): inactive (30)
[6]; read-out: CB1 Ki (± SEM), displacement of [3H]CP55,940, ref Wiley et al. (2001)
  Ki: 2.6 nM

## CC1=CC[C@@H]2[C@@H](C1)c1ccc(CC#CCCCC(=O)NCCc3ccc(S(N)(=O)=O)cc3)cc1OC2(C)C [Compound O-1720]
[7]; read-out: CB1 Ki (± SEM), displacement of [3H]CP55,940
  Ki: 921 nM
Food intake in mice [3]; 100 mg/kg i.p.
  decrease in feeding compared to vehicle: 24%
Food intake in mice [3]; i.p.
  dose that significantly decreased feeding: 100 mg/kg
[8]; read-out: CB2 Ki (± SEM), displacement of [3H]CP55,940
  Ki: 787 nM

## CCS(=O)(=O)NCCCC#CCc1cc(O)c2c(c1)OC(C)(C)[C@@H]1CC=C(C)C[C@@H]21 [Compound O-1991, N-{6-[(6aR,10aR)-1-hydroxy-6,6,9-trimethyl-6a,7,10,10a-tetrahydro-6H-benzo[c]chromen-3-yl]hex-4-yn-1-yl}ethane-sulfonamide]
[1]
  profile in test battery: exhibit agonist-like in vivo effects
[2]; ref Wiley et al. (2011)
  %MPE tail flick ED50 (95% confidence limits): 0.9 (0.6–1.4) mg/kg
Food intake in mice [3]; 56 mg/kg i.p.
  decrease in feeding compared to vehicle: 79%
Food intake in mice [3]; i.p.
  dose that significantly decreased feeding: 56 mg/kg
[4]; ref Wiley et al. (2011)
  Ki: 1.4 nM
[5]; ref Wiley et al. (2011)
  SA ED50 (95% confidence limits): 2 (1–3) mg/kg
[11]; ref Wiley et al. (2011)
  RT ED50 (95% confidence limits): 0.8 (0.4–1.6) mg/kg
[6]; [18]
  Ki: 30 nM

## CC1=CCC2C(C1)c1c(O)cc(CC#CCCCNS(C)(=O)=O)cc1OC2(C)C (centres unmarked) [Compound O-2050, 3-(6′-methane-sulfamidohex-2-yne)-Δ^8-tetrahydrocannabinol]
[1]
  profile in test battery: did not affect responses in the in vivo test battery
[2]; ref Wiley et al. (2011)
  %MPE tail flick (maximum effect): inactive (30)
[4]; ref Wiley et al. (2011)
  Ki: 0.2 nM
Food intake in mice [12]; same procedure, 2011
  effect on food intake: decrease food intake
[5]; 30 mg/kg i.v., ref Wiley et al. (2011)
  SA, % inhibition of activity of vehicle control group (maximum effect): 69% (30)
[11]; ref Wiley et al. (2011)
  RT (maximum effect): inactive (30)
[6]; read-out: CB1 Ki (± SEM)
  Ki: 2.5 nM

## CCS(=O)(=O)NCCCCC(C)(C)c1cc(O)c2c(c1)OC(C)(C)[C@@H]1CC=C(C)C[C@@H]21 [Compound O-2113, N-{5-[(6aR,10aR)-1-hydroxy-6,6,9-tri-methyl-6a,7,10,10a-tetrahydro-6H-benzo[c]chromen-3-yl]-5-methylhexyl}ethanesulfonamide]
[1]
  profile in test battery: exhibit agonist-like in vivo effects
[2]; ref Wiley et al. (2011)
  %MPE tail flick ED50 (95% confidence limits): 0.3 (0.1–1) mg/kg
Food intake in mice [3]; 30 mg/kg i.p.
  decrease in feeding compared to vehicle: 97%
Food intake in mice [3]; i.p.
  dose that significantly decreased feeding: 30 mg/kg
[4]; ref Wiley et al. (2011)
  Ki: 0.08 nM
[5]; ref Wiley et al. (2011)
  SA ED50 (95% confidence limits): 0.4 (0.1–1.8) mg/kg
[11]; ref Wiley et al. (2011)
  RT ED50 (95% confidence limits): 1.4 (0.3–4.6) mg/kg
[6]; [18]
  Ki: 1.7 nM

## Cc1c(C(=O)NN2CCCCC2)nn(-c2ccc(Cl)cc2Cl)c1-c1ccc(CCCCCN=[N+]=[N-])cc1 [Compound O-3257, 5-(4-(5-azidopentyl)phenyl)-1-(2,4-dichlorophenyl)-4-methyl-N-(piperidin-1-yl)-1H-pyrazole-3-carboxamide, reference compound]
Food intake in mice [12]
  dose (as low as) that suppressed eating: 1 mg/kg
[6]; [19]
  Ki: 2.2 nM

## Cc1c(C(=O)NN2CCCCC2)nn(-c2ccc(Cl)cc2Cl)c1-c1ccc(CCCCC[N+](=O)[O-])cc1 [Compound O-3259, 1-(2,4-dichlor-ophenyl)-4-methyl-5-(4-(5-nitropentyl)phenyl)–N-(piperidin-1-yl)-1H-pyrazole-3-carboxamide, reference compound]
Food intake in mice [12]
  dose (as low as) that suppressed eating: 1 mg/kg
[6]; [19]
  Ki: 1.2 nM

## Cc1c(C(=O)NN2CCCCC2)nn(-c2ccc(Cl)cc2Cl)c1-c1ccc(Cl)cc1 [Rimonabant, reference compound]
[2]; ref Wiley et al. (2012)
  %MPE, maximum possible antinociceptive effect in tail flick (maximum effect): inactive (10)
Food intake in mice [3]; 1 mg/kg i.p.
  decrease in feeding compared to vehicle: 47%
Food intake in mice [3]; 10 mg/kg i.p.
  decrease in feeding compared to vehicle: 41%
[5]; [15]
  SA, % inhibition of activity of vehicle control group (maximum effect): stim (10)
[11]; [16]
  RT, change in rectal temperature compared to pre-drug (maximum effect): inactive (10)

## Hemopressin [reference compound]
[7]; [20]
  displacement of [3H]CP55,940 from CB1 receptors: failed to displace
Food intake in mice [3]; doses up to 3 mg/kg i.p.
  effect on food intake: did not affect food intake; also recorded: did not affect feeding
[8]; [20]
  displacement of [3H]CP55,940 from CB2 receptors: failed to displace

## N-allyl carboxamide analog [Compound O-4373]
Food intake in mice [3]; 30 mg/kg i.p.
  decrease in feeding compared to vehicle: 73%
[4]; ref Wiley et al. (2012)
  Ki: 1700 nM
[5]; ref Wiley et al. (2012)
  SA ED50 (95% confidence limits): 2.3 (1.0–5.2) mg/kg
Ring immobility in mice; i.v., ref Wiley et al. (2012)
  RI ED50 (95% confidence limits): 4.2 (2.5–7.0) mg/kg
[11]; ref Wiley et al. (2012)
  RT ED50 (95% confidence limits): 2.9 (2.1–5.0) mg/kg
[6]; [14]
  Ki: 147 nM
